Experimental data: ChEMBL document CHEMBL3352485 (J Med Chem, 2014)
Where a SMILES comes first, the peptide text is derived from it. [ ]: non-standard residue; d: D form. Arg(Me) = CNC(=N)NCCC[C@H](N)C(=O)O; d4Pal = N[C@H](Cc1ccncc1)C(=O)O; azaGly = NNC(=O)O

Columns and labels:
Rattus norvegicus [1] = assay: Testosterone-suppressive activity in Crl:CD(SD) rat assessed as number of animal with plasma testosterone level below the limit of detection at 2 nmol/hr, sc through osmotic pumps measured after 6 days by RIA; assay type: functional
Method in brief: (§1)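 Peptide was dissolved in distilled water or 50% DMSO as 0.1–2 mM pump solutions and delivered by ALZET osmotic pumps implanted subcutaneously in the back of 9-week-old male Crl:CD(SD) rats (n = 5) under ether. Controls received distilled-water pumps. After 6 days, rats were decapitated and plasma was recovered with aprotinin/EDTA. Testosterone was measured by RIA, and the number of rats below the detection limit (0.04 ng/mL) was counted.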

KiSS-1 receptor [2] = target: T1, KiSS-1 receptor (Homo sapiens, UniProt Q969F8); assay: Agonist activity at human KISS1R transfected in CHO cells assessed as intracellular calcium flux after 24 hrs by functional FLIPR assay; assay type: cell-based
T1 sequence (Q969F8 whole entry): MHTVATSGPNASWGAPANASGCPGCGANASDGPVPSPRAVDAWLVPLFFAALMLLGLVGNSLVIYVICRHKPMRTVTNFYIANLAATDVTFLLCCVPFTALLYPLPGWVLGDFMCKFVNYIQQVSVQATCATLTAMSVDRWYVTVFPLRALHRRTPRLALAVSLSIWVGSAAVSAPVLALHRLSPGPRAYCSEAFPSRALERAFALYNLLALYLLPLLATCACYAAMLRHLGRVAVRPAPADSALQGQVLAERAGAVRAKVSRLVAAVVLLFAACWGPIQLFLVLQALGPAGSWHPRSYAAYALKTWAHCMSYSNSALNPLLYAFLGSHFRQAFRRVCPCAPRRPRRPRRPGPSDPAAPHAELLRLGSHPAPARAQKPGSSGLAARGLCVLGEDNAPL
Method in brief: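 CHO cells stably expressing human KISS1R were seeded at 15 000 cells/mL, cultured 24 h, then loaded with fluo-3 for 1 h at 37 °C in HBSS/HEPES (pH 7.4) with probenecid and FBS. Cells were washed in HBSS with 2.5 mM probenecid. Peptides came from 1 mM DMSO stocks diluted in buffer containing probenecid, 0.2% BSA and 0.1% CHAPS. Fluorescence was recorded on FLIPR for 3 min; peak counts over 0–180 s gave agonist activity.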

KiSS-1 receptor [3] = target: T2, KiSS-1 receptor (Rattus norvegicus, UniProt Q924U1); assay: Displacement of radioligand from rat KISS1R transfected in CHO cells; assay type: cell-based
T2 sequence (Q924U1 whole entry): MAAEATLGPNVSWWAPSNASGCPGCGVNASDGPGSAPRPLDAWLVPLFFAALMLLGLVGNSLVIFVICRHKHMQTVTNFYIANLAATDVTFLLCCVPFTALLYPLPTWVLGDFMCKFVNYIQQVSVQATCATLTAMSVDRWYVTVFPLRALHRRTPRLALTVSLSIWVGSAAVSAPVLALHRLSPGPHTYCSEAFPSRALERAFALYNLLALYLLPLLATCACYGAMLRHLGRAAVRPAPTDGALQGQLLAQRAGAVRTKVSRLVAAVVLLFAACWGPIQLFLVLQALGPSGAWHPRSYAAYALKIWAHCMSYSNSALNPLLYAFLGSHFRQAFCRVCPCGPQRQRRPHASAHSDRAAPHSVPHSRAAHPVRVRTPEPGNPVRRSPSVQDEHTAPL

KiSS-1 receptor [4] = target: T1, KiSS-1 receptor; assay: Displacement of radioligand from human KISS1R transfected in CHO cells; assay type: cell-based
Method in brief: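 Binding used membrane fractions prepared from CHO cells expressing recombinant human KISS1R.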

KiSS-1 receptor [5] = target: T2, KiSS-1 receptor; assay: Agonist activity at rat KISS1R transfected in CHO cells assessed as intracellular calcium flux after 24 hrs by functional FLIPR assay; assay type: cell-based
Rattus norvegicus [6] = assay: Testosterone-suppressive activity in Crl:CD(SD) rat assessed as number of animal with plasma testosterone level below the limit of detection at 0.5 nmol/hr, sc through osmotic pumps measured after 6 days by RIA; assay type: functional; method in brief: as §1
[7] = Mean residence time in Sprague-Dawley rat at 1 mg/kg, iv after 24 hrs by LC-MS/MS analysis; assay type: ADME, organism-based; parameters: dose 1 mg/kg, route intravenous; conditions: in vivo
Method in brief: (§2)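 Male Crl:CD(SD) rats (3 per group) got a single intravenous dose of 1 mg/kg. Blood was drawn at 5, 10, 15 and 30 min and at 1, 2, 4, 8 and 24 h. Plasma proteins were removed with 0.2% formic acid/methanol and acetonitrile, and the supernatant was treated with 0.4% formic acid. Peptide was quantified by LC-MS. Noncompartmental parameters were derived per rat, reported as mean ± SD (n = 3).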

[8] = Tmax in Sprague-Dawley rat at 1 mg/kg, sc after 24 hrs by LC-MS/MS analysis; assay type: ADME, organism-based; parameters: dose 1 mg/kg, route subcutaneous; conditions: in vivo
Method in brief: (§3)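 Single subcutaneous dose of 1 mg/kg in male Crl:CD(SD) rats, n = 3 per group. Blood was sampled from 5 min to 24 h (5, 10, 15, 30 min; 1, 2, 4, 8, 24 h). Plasma was deproteinized with formic acid/methanol and acetonitrile, and peptide levels were measured by LC-MS. Noncompartmental analysis per animal gave Cmax, Tmax, AUC0-24h, MRT and BA; values are mean ± SD (n = 3).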

[9] = Stability of the compound in aqueous solution assessed as residual ratio at pH 7 up to 1 week by HPLC analysis relative to initial level; assay type: physicochemical
Method in brief: (§4)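 Peptides in aqueous solution at pH 1.2 (JP1, containing 10% acetonitrile), 3, 5 or 7 were kept in the dark at 37 °C for up to 2 weeks. Peptide remaining was quantified from HPLC peak area, with detection at 230–280 nm. The residual ratio (stability index) was expressed relative to the time-0 amount, taken as 100%.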

[10] = Stability of the compound in aqueous solution assessed as residual ratio at pH 7 up to 2 weeks by HPLC analysis relative to initial level; assay type: physicochemical; method in brief: as §4
[11] = Stability of the compound in aqueous solution assessed as residual ratio at pH 5 up to 1 week by HPLC analysis relative to initial level; assay type: physicochemical; method in brief: as §4
[12] = Stability of the compound in aqueous solution assessed as residual ratio at pH 3 up to 1 week by HPLC analysis relative to initial level; assay type: physicochemical; method in brief: as §4
Rattus norvegicus [13] = assay: Testosterone-suppressive activity in Crl:CD(SD) rat assessed as number of animal with plasma testosterone level below the limit of detection at 0.3 nmol/hr, sc through osmotic pumps measured after 6 days by RIA; assay type: functional; method in brief: as §1
[14] = AUC (0 to 24 hrs) in Sprague-Dawley rat at 1 mg/kg, sc after 24 hrs by LC-MS/MS analysis; assay type: ADME, organism-based; parameters: time < 24 hr, dose 1 mg/kg, route subcutaneous; conditions: plasma; method in brief: as §3
[15] = Volume of distribution at steady state in Sprague-Dawley rat at 1 mg/kg, iv after 24 hrs by LC-MS/MS analysis; assay type: ADME, organism-based; parameters: dose 1 mg/kg, route intravenous; conditions: in vivo, read-out: Vdss; method in brief: as §2
[16] = Mean residence time in Sprague-Dawley rat at 1 mg/kg, sc after 24 hrs by LC-MS/MS analysis; assay type: ADME, organism-based; parameters: dose 1 mg/kg, route subcutaneous; conditions: in vivo; method in brief: as §3
Rattus norvegicus [17] = assay: Testosterone-suppressive activity in Crl:CD(SD) rat assessed as number of animal with plasma testosterone level below the limit of detection at 0.1 nmol/hr, sc through osmotic pumps measured after 6 days by RIA; assay type: functional; method in brief: as §1
[18] = Stability of the compound in aqueous solution assessed as residual ratio at pH 3 up to 2 weeks by HPLC analysis relative to initial level; assay type: physicochemical; method in brief: as §4
[19] = Stability of the compound in aqueous solution assessed as residual ratio at pH 5 up to 2 weeks by HPLC analysis relative to initial level; assay type: physicochemical; method in brief: as §4
[20] = Cmax in Sprague-Dawley rat at 1 mg/kg, sc after 24 hrs by LC-MS/MS analysis; assay type: ADME, organism-based; parameters: dose 1 mg/kg, route subcutaneous; conditions: in vivo; method in brief: as §3
[21] = Stability of the compound in aqueous solution (JP1) assessed as residual ratio at pH 1.2 up to 1 week by HPLC analysis relative to initial level; assay type: physicochemical; method in brief: as §4
[22] = AUC (0 to 24 hrs) in Sprague-Dawley rat at 1 mg/kg, iv after 24 hrs by LC-MS/MS analysis; assay type: ADME, organism-based; parameters: time < 24 hr, dose 1 mg/kg, route intravenous; conditions: plasma; method in brief: as §2
[23] = Stability of the compound in aqueous solution (JP1) assessed as residual ratio at pH 1.2 up to 2 weeks by HPLC analysis relative to initial level; assay type: physicochemical; method in brief: as §4
[24] = Total clearance in Sprague-Dawley rat at 1 mg/kg, iv after 24 hrs by LC-MS/MS analysis; assay type: ADME, organism-based; parameters: dose 1 mg/kg, route intravenous; conditions: in vivo; method in brief: as §2
[25] = C5min in Sprague-Dawley rat at 1 mg/kg, iv after 5 mins by LC-MS/MS analysis; conditions: in vivo, read-out: Cmin

Row | Compound | EC50 (KiSS-1 receptor [2]) [nM] | Ki (KiSS-1 receptor [3]) [nM] | Ki (KiSS-1 receptor [4]) [nM] | EC50 (KiSS-1 receptor [5]) [nM] | remaining at 168 h [9] [%] | remaining at 336 h [10] [%] | remaining at 168 h [11] [%] | remaining at 168 h [12] [%] | remaining at 336 h [18] [%] | remaining at 336 h [19] [%] | remaining at 168 h [21] [%] | remaining at 336 h [23] [%] | Activity (Rattus norvegicus [1]) [%] | Activity (Rattus norvegicus [6]) [%] | Activity (Rattus norvegicus [13]) [%] | Activity (Rattus norvegicus [17]) | also measured
1 | CC[C@H](NC(=O)[C@@H](Cc1c[nH]c2ccccc12)NC(=O)[C@H](N)Cc1ccc(O)cc1)C(=O)N[C@@H](CO)C(=O)N[C@@H](Cc1ccccc1)C(=O)NNC(=O)N[C@@H](CC(C)C)C(=O)N[C@@H](CCCNC(=N)NC)C(=O)N[C@@H](Cc1c[nH]c2ccccc12)C(N)=O | 0.64 | 0.83 | 0.12 | 2.8 |  |  |  |  |  |  |  |  | 0 |  |  |  | 
2 | CNC(=N)NCCC[C@H](NC(=O)[C@H](CC(C)C)NC(=O)NNC(=O)[C@H](Cc1ccccc1)NC(=O)[C@H](CO)NC(=O)[C@H](CC(N)=O)NC(=O)[C@@H](Cc1c[nH]c2ccccc12)NC(=O)[C@H](N)Cc1ccc(O)cc1)C(=O)N[C@@H](Cc1c[nH]c2ccccc12)C(N)=O | 0.51 | 0.077 | 0.037 | 2.3 | 56.5 | 28 | 96 | 98.2 | 97.1 | 90.8 | 60.8 | 33.4 |  | 80 | 40 | 0 rats (n = 5) | 

The next lines start with results.

Row | EC50 (KiSS-1 receptor [2]) [nM] | Ki (KiSS-1 receptor [3]) [nM] | Ki (KiSS-1 receptor [4]) [nM] | EC50 (KiSS-1 receptor [5]) [nM] | remaining at 168 h [9] [%] | remaining at 336 h [10] [%] | remaining at 168 h [11] [%] | remaining at 168 h [12] [%] | remaining at 336 h [18] [%] | remaining at 336 h [19] [%] | remaining at 168 h [21] [%] | remaining at 336 h [23] [%] | Compound | Activity (Rattus norvegicus [1]) [%] | Activity (Rattus norvegicus [6]) [%] | Activity (Rattus norvegicus [13]) [%] | Activity (Rattus norvegicus [17]) | also measured
3 | 2.6 | 0.14 | 0.11 | 10 | 54.9 | 28 | 94.8 | 99.4 | 100 | 91.2 | 60.3 | 32.8 | CNC(=N)NCCC[C@H](NC(=O)[C@H](CC(C)C)NC(=O)NNC(=O)[C@H](Cc1ccccc1)NC(=O)[C@H](CO)NC(=O)[C@H](CC(N)=O)NC(=O)[C@@H](Cc1ccncc1)NC(=O)[C@H](N)Cc1ccc(O)cc1)C(=O)N[C@@H](Cc1ccccc1)C(N)=O [KISS1-305] (H-[dY][d4Pal]NSF[azaGly]L[Arg(Me)]F-NH2) | 100 | 60 | 0 | 0 rats (n = 5) | MRT [7]: 22.8 min; Tmax [8]: 8.4 min; AUC(0-t) at 24 h [14]: 96 ng·h/mL; Vd [15]: 1.58 L/kg; MRT [16]: 36.6 min; Cmax [20]: 145 ng/mL; AUC(0-t) at 24 h [22]: 239 ng·h/mL; clearance [24]: 69.9 mL/min/kg; concentration at 5 min [25]: 969 ng/mL
4 | 1.2 |  | 0.096 | 13 |  |  |  |  |  |  |  |  | CNC(=N)NCCC[C@H](NC(=O)[C@H](CC(C)C)NC(=O)NNC(=O)[C@H](Cc1ccccc1)NC(=O)[C@@H]1CCCN1C(=O)[C@H](CC(N)=O)NC(=O)[C@@H](Cc1ccncc1)NC(=O)[C@H](N)Cc1ccc(O)cc1)C(=O)N[C@@H](Cc1c[nH]c2ccccc12)C(N)=O |  | 20 |  |  | 
5 | 0.87 | 0.13 | 0.074 | 6 |  |  |  |  |  |  |  |  | CNC(=N)NCCC[C@H](NC(=O)[C@H](CC(C)C)NC(=O)NNC(=O)[C@H](Cc1ccccc1)NC(=O)[C@H](CO)NC(=O)[C@H](CC(N)=O)NC(=O)[C@@H](Cc1ccncc1)NC(=O)[C@H](N)Cc1ccc(O)cc1)C(=O)N[C@@H](Cc1c[nH]c2ccccc12)C(N)=O | 80 | 60 | 40 | 0 rats (n = 5) | 
6 | 1.8 |  | 0.052 | 12 |  |  |  |  |  |  |  |  | CNC(=N)NCCC[C@H](NC(=O)[C@H](CC(C)C)NC(=O)NNC(=O)[C@H](Cc1ccccc1)NC(=O)[C@@H](NC(=O)[C@H](CC(N)=O)NC(=O)[C@@H](Cc1ccncc1)NC(=O)[C@H](N)Cc1ccc(O)cc1)C(C)C)C(=O)N[C@@H](Cc1c[nH]c2ccccc12)C(N)=O | 80 | 0 |  |  | 
